From PubChem
This is a sample that favours compounds with a hit; in the whole collection about 5.3% have one here.
Mdm2-MdmX inh: inhibitors of human Mdm2-MdmX association, primary screen, cell-based, luminescence, split luciferase, SaOS-2, uHTS. Protein Mdm4 (Homo sapiens) + E3 ubiquitin-protein ligase Mdm2 (Homo sapiens), …. SaOS-2 split-luciferase Mdm2/MdmX complementation. inhibition, % at 8 µM. actives 3% (n = 330,000). AID 485346, 2010;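 active = inhibition of at least 50% at 8 µM in the primary screen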
Beta cell apopt: inhibitors of cytokine-induced beta cell apoptosis, primary screen, luminescence | INS-1E cytokine-induced death, ATP luminescence, 48 h; percent of positive-control rescue, neutral wells zero | protection from apoptosis, % (no concentration beside the values) | actives 0.8% (n = 300,000);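 active = Every replicate reaches about 75%, or at least half do and their mean reaches it too, limit read from the data; inconclusive = At least half of replicates reach the limit but their mean does not; inactive = Under half of replicates reach the limit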;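 also: 0% = cytokine-treated negative control wells and 100% = positive control rescue; higher means more ATP so stronger rescue from cytokine killing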
T cruzi repl: inhibitors of intracellular T. cruzi growth, primary screen, luminescence, NIH3T3 host cells; T. cruzi beta-gal in NIH3T3, 90 h; inhibition, % (test concentration not listed); actives 1.4% (n = 300,000); AID 1885, 2009;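 active = mean inhibition across valid replicates above about 55%, limit read from the data; inconclusive = mean below that limit but half or more replicates reach it; inactive = mean below it, under half of replicates reach it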;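 also: signal also drops with host cell toxicity which is not excluded here; 0% = plate median of DMSO wells and 100% = zero luminescence signal; higher percent means less beta-gal luminescence so fewer parasites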
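assay system = mouse NIH/3T3 fibroblasts infected with β-gal-expressing T. cruzi Tulahuen C4 | input = 5,000 NIH/3T3 host cells per well | buffer or medium = DMEM plus 2% FBS | timing = 3 h host attachment, then at least 90 h co-culture | measured by = GalScreen luminescence, 60 min | evaluation = luminescence reflecting intracellular parasite burden, expressed as percent inhibition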
NALP3 yeast inh: NALP3 inflammasome inhibitors in reconstituted yeast, primary screen, luminescence, uHTS. Yeast reconstituted NLRP3/ASC/caspase-1, beta-gal luminescence, 24 h. inhibition, % at 10 µM. actives 0.39% (n = 330,000);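 active = inhibition of 50% or more; inactive = inhibition below 50%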;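 also: plate controls were induced DMSO wells for no effect and uninduced yeast grown without galactose for full effect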
CSC inhib: cancer stem cell viability inhibitors, primary screen, luminescence; cancer stem cell-like cells viability; actives 1.1% (n = 300,000); inhibition, % at 7.5 µM; AID 2717, 2010; in the data active = inhibition above about 75%; inconclusive = no clear call, values can overlap the other calls; tested in HMLE shEcad cells
Calb FLC: C. albicans growth inhibition with fluconazole, primary screen, CaCi-2 strain, Alamar Blue fluorescence. C. albicans CaCi-2 (fluconazole-resistant clinical isolate) + fluconazole, 48 h. actives 0.57% (n = 300,000). AID 1979, 2009. growth inhibition, % (no concentration beside the values);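 active = growth inhibition above about 58% in most replicates, limit read from the data, passing the limit was not always enough; inconclusive = exactly half the replicates above a set limit; inactive = most replicates below a set limit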;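 also: all wells also contain fluconazole at 8 µg/ml as a sub-toxic cotreatment; 0% = median of DMSO wells and 100% = median of geldanamycin control wells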
* marks the source's active call; other numbers are inactive results; ? = inconclusive; / = no result given.

SMILES | Mdm2-MdmX inh | Beta cell apopt | T cruzi repl | NALP3 yeast inh | CSC inhib | Calb FLC
Cc1ccc(C(=O)Nc2ncc(Cc3ccc(F)cc3)s2)o1 | -160.9 | -1.1 | -15.4 | 20.6 | 120.1* | -6.7
C=CCn1c(=NC(=O)CC)n(C)c2ccccc21 | -8.6 | 9.3 | -4.9 | 4.9 | -4.0 | 1.6
Cc1ccccc1C(=O)OC(C)CN1CCOCC1 (configuration not stated) | 7.9 | 0.0 | -3.0 | -3.9 | -6.6 | 7.1
Cc1cc(C(=O)NNC(=O)c2ccc(Cl)cc2)c2ccccc2n1 | 4.5 | 0.9 | / | 14.1 | / | /
Cc1ccc2c(c1)c1c3n2CCN=C3CCC1 | 14.4 | -7.1 | 2.3 | 3.3 | / | -44.8
O=C(/C=C/c1ccc(OCCCF)cc1)Nc1ccnc(-c2cccnc2)n1 | 49.8 | 10.5 | 47.8 | 34.8 | 2.0 | -16.7
COc1ccc(CNC(=O)CCNS(=O)(=O)c2ccc(C)cc2)cc1 | -2.2 | 0.2 | -4.3 | 9.6 | 1.5 | -5.2
COc1ccc(-n2c(-c3ccc(Br)cc3)c[n+]3c2CCC3)cc1 | -1.2 | 75.6* | 40.8 | 11.9 | 2.2 | -4.8
Cc1ccc(NC2CCCN(C(=O)CSc3ccncc3)C2)cc1C (configuration not stated) | 19.3 | -3.9 | 56.4* | 12.0 | 12.8 | 16.0
COc1ccc(N2CCc3c(C)nc4c(OC)cc(OC)cc4c32)c(OC)c1 | 40.1 | 13.9 | 58.4* | 0.3 | 12.2 | 3.1
O=c1cc(CN2CCN(Cc3ccccc3)CC2)c2ccc(O)c(O)c2o1 | 11.3 | -2.6 | 50.8 | 26.0 | 23.0 | 88.0*
O=C(N/N=C(\c1ccccc1)c1ccccn1)c1ccccc1Cl | 40.4 | 94.4* | 61.7* | 27.4 | 24.6 | 22.9
N=C(N)SCc1nc2ccccc2c(=O)n1-c1ccccc1Cl | 5.8 | 18.4 | -3.0 | 5.8 | 93.0* | 4.4
CCCC(=O)Nc1nc2ccc(C(=O)OCC)cc2s1 | -60.4 | -1.2 | 25.6 | 9.3 | 7.0 | -14.9
Cc1c(C(=O)OCC2CCCO2)[nH]c2c1C(=O)CC(c1ccco1)C2 (configuration not stated) | 38.5 | 2.7 | -5.9 | 23.2 | 2.9 | 11.2
O=C(Nc1ccc2c(c1)OCCO2)C(=O)c1c[nH]c2ccccc12 | -66.2 | 19.0 | -1.2 | 30.4 | 106.7* | -12.3
CN1CCC(NC(=O)Nc2ccc(Br)cc2)CC1 | -21.8 | 1.5 | 61.4* | -7.7 | -23.4 | -2.4
O=c1c(F)cn(C2CCCO2)c(=O)n1Cc1c(F)cccc1Cl (configuration not stated) | 3.1 | -5.5 | -4.8 | -4.1 | 6.0 | 106.9*
C/C(=N\NC(=O)c1ccccc1Cl)c1ccccn1 | 47.5 | 93.5* | 54.6* | 17.1 | 32.8 | 7.1
COCCCN1C(=O)C(=O)/C(=C(/O)c2ccc(S(=O)(=O)N3CCOCC3)cc2)C1c1cccc(Cl)c1 (configuration not stated) | 1.9 | / | -6.3 | 18.8 | -11.9 | -2.7
COc1ccc(-c2nc(CS(=O)CC(=O)NCC3CCCO3)c(C)o2)cc1 (configuration not stated) | 0.7 | -9.1 | -2.9 | -6.0 | -15.4 | -2.2
O=C(Nc1ccc(OCc2ccccc2)cc1)c1cccs1 | -112.9 | 5.1 | -9.2 | 32.0 | 80.3* | -3.3
O=c1[nH]c(C2CCN(S(=O)(=O)c3ccc4c(c3)OCCO4)CC2)nc2c1nnn2Cc1ccccc1F | 15.5 | 2.3 | 33.5 | 20.5 | 7.9 | -7.0
Cc1ccc(S(=O)(=O)Cc2cc(F)c([N+](=O)[O-])cc2[N+](=O)[O-])cc1 | 2.9 | / | -0.4 | 14.6 | 102.2* | 2.3
C/C(=N\Nc1nc2ccccc2[nH]1)c1ccc2c(c1)OCO2 | -26.4 | 15.9 | 78.4* | 27.0 | / | -2.9
O=C(N/N=C/c1ccc(OCc2ccccc2)cc1)c1cccs1 | 0.3 | -1.5 | 4.5 | 15.4 | 9.9 | 0.3
CCOc1cc(C(c2c(C)[nH][nH]c2=O)c2c(C)[nH][nH]c2=O)ccc1OS(=O)(=O)c1ccc(C)cc1 | 10.0 | -3.6 | 2.7 | -4.0 | -8.5 | -33.9
CC(=C/c1ccc(C(C)C)cc1)/C=N/NC(=O)CSc1ccccn1 | -8.9 | 27.6 | 20.4 | 7.5 | -9.8 | 18.2
CN(CC(=O)NC(c1ccccc1)c1ccccc1)Cc1nc2ccccc2c(=O)[nH]1 | 1.9 | -1.3 | 7.2 | 6.1 | / | 2.6
